Measurements published in ChEMBL document CHEMBL1133641, “A new class of potential chloroquine-resistance reversal agents for Plasmodia: syntheses and biological evaluation of 1-(3'-diethylaminopropyl)-3-(substituted phenylmethylene)pyrrolidines” (2000).
The source made the active and inactive calls. The rule behind the calls is not given here.

Assays:
[1] = system: Plasmodium berghei; assay: Hemozoin formation in chloroquine-sensitive Plasmodium berghei
[2] = system: Plasmodium yoelii; assay: In vivo parasitaemia at day 17 in chloroquine-resistant Plasmodium yoelii nigeriensis infected Swiss Albino mice (Mus musculus); Not active; format: functional, organism-based
[3] = system: Plasmodium yoelii; assay: Heme content after 10 days in chloroquine-resistant Plasmodium yoelii at 15 mg/kg; format: functional
[4] = system: Plasmodium yoelii; assay: In vivo antimalarial activity as MST of 1 week in chloroquine-resistant Plasmodium yoelii nigeriensis infected Swiss Albino mice (Mus musculus) at 15 mg/kg; format: functional
[5] = system: Plasmodium yoelii; assay: In vivo resistance reversal in chloroquine-resistant Plasmodium yoelii nigeriensis infected Swiss Albino mice (Mus musculus); range is 1-2%; format: functional
[6] = system: Plasmodium berghei; assay: Evaluated for the Heme oxygenase (Values are mean +/- SD of 4 separate observations. Specific activity in nmol/h/mg protein) in chloroquine-resistant Plasmodium berghei which is treated with 15 mg/kg body weight of compound for 10 days; NA denotes no activity; format: functional, organism-based; set-up: dose 15 mg/kg
Summary of the method: (§1)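 Mastomys carrying CQ-resistant P. berghei were dosed orally at 15 mg/kg for 10 days. Untreated CQ-resistant and CQ-sensitive parasites served as reference samples. Parasites were isolated by density-gradient centrifugation and saponin lysis. Heme oxygenase was followed as bilirubin formation in the post-mitochondrial fraction and expressed as nmol/h/mg protein.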

[7] = system: Plasmodium yoelii nigeriensis; assay: Hemozoin formation in chloroquine-resistant Plasmodium yoelii at 15 mg/kg for 10 days
[8] = system: Plasmodium yoelii; assay: In vivo antimalarial activity as parasitemia at days 6-10 in chloroquine-resistant Plasmodium yoelii nigerienses infected Swiss Albino mice (Mus musculus); range 70-80%; format: functional
[9] = system: Plasmodium yoelii nigeriensis; assay: Hemozoin formation in chloroquine-sensitive Plasmodium yoelii
[10] = system: Plasmodium yoelii; assay: Evaluated for the Heme oxygenase in chloroquine-sensitive Plasmodium yoelii; format: functional
[11] = system: Plasmodium berghei; assay: (§2) In vivo pretreatment parasitemia in chloroquine-resistant Plasmodium berghei infected Mastomys coucha; range 4-5%; format: functional
[12] = system: Plasmodium berghei; assay: In vivo antimalarial activity as parasitaemia at day 17 in chloroquine-resistant Plasmodium berghei infected Mastomys coucha treated to day 10; range >25-30%; format: functional
[13] = system: Plasmodium berghei; assay: In vivo resistance reversal at day 10 in chloroquine-resistant Plasmodium berghei infected Mastomys coucha at 10 mg/kg; range 20-22; format: functional
[14] = system: Plasmodium berghei; assay: In vivo antimalarial activity as parasitemia at day 10 in chloroquine-resistant Plasmodium berghei infected Mastomys coucha; range 20-22%; format: functional
[15] = system: Plasmodium yoelii nigeriensis; assay: Hemozoin formation in chloroquine-resistant Plasmodium yoelii
[16] = system: Plasmodium yoelii; assay: In vivo antimalarial activity as survivors after 1 month in chloroquine-resistant Plasmodium yoelii nigeriensis infected Swiss Albino mice (Mus musculus) at 15 mg/kg combined with 10 mg/kg chloroquine; format: functional
[17] = system: Plasmodium yoelii; assay: In vivo antimalarial activity as parasitemia at day 6 in chloroquine-resistant Plasmodium yoelii nigerienses infected Swiss Albino mice (Mus musculus); range 70-80%; format: functional
[18] = system: Plasmodium yoelii; assay: In vivo antimalarial activity as parasitemia at day 17 in chloroquine-resistant Plasmodium yoelii nigerienses infected Swiss Albino mice (Mus musculus) treated at day 10; No survivors; format: functional, organism-based
[19] = system: Plasmodium berghei; assay: as §2; format: functional; remark: listed apart in the source
[20] = system: Plasmodium berghei; assay: Evaluated for the Heme oxygenase (Values are mean +/- SD of 4 separate observations. Specific activity in nmol/h/mg protein) in chloroquine-resistant Plasmodium berghei; format: functional
Summary of the method: as §1

[21] = system: Plasmodium berghei; assay: In vivo antimalarial activity as parasitaemia at day 17 in chloroquine-resistant Plasmodium berghei infected Mastomys coucha treated to day 10; range 25-30%; format: functional
[22] = species: Mus musculus; assay: In Vitro inhibition of Heme Oxygenase in Plasmodium yoelii (host) at concentration 100 uM; format: functional
Summary of the method: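 In vitro heme oxygenase, cell-free: post-mitochondrial fractions of P. yoelii parasites and of infected host liver. Test compounds at 10-100 µM were preincubated 10 min in the assay system before the enzyme reaction started. Activity was followed as bilirubin formation and expressed as % inhibition.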

[23] = system: Plasmodium yoelii; assay: (§3) In vivo antimalarial activity as pretreatment parasitemia in chloroquine-resistant Plasmodium yoelii nigerienses infected Swiss Albino mice (Mus musculus); range 1-2%; format: functional
[24] = system: Plasmodium berghei; assay: as §2; format: functional; remark: listed apart in the source
[25] = system: Plasmodium yoelii nigeriensis; assay: In Vitro inhibition of Heme Oxygenase in Cell-free parasite Plasmodium yoelii at concentration 50 uM; format: functional
Summary of the method: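 Heme oxygenase activity was measured as bilirubin formation in a post-mitochondrial fraction. The parasite enzyme came from cell-free P. yoelii, isolated from infected blood by density gradient centrifugation and saponin lysis. The host enzyme came from infected liver. Compounds were tested at 10–100 µM and preincubated for 10 min before the reaction was started.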

[26] = system: Plasmodium yoelii; assay: Heme content in chloroquine-resistant Plasmodium yoelii; format: functional
[27] = system: Plasmodium yoelii; assay: Evaluated for the Heme oxygenase in chloroquine-resistant Plasmodium yoelii which is treated with 15 mg/kg body weight of compound for 10 days;NA denotes no activity; format: functional, organism-based; set-up: dose 15 mg/kg
[28] = system: Plasmodium berghei; assay: Heme content in chloroquine-sensitive Plasmodium berghei; format: functional
[29] = system: Plasmodium berghei; assay: In vivo antimalarial activity as parasitemia at day 17 in chloroquine-resistant Plasmodium berghei infected Mastomys coucha treated to day 10; range 25-30%; format: functional
[30] = system: Plasmodium berghei; assay: In vivo resistance reversal at day 10 against chloroquine-resistant Plasmodium berghei infected Mastomys coucha at 10 mg/kg; range 20-22; format: functional
[31] = system: Plasmodium yoelii; assay: as §3; format: functional; remark: listed apart in the source
[32] = system: Plasmodium yoelii nigeriensis; assay: Inhibition of heme oxygenase in Plasmodium yoelii nigeriensis isolated from infected mice (Mus musculus) (oral); format: functional
Summary of the method: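 Swiss albino mice carried P. yoelii nigeriensis tolerant to CQ up to 120 mg/kg. They received compound orally at 15 mg/kg body wt for 5 days. Parasites were then isolated from blood by density gradient centrifugation and saponin lysis, and enzyme inhibition was measured as percent inhibition.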

[33] = system: Plasmodium yoelii; assay: Evaluated for the Heme oxygenase in chloroquine-resistant Plasmodium yoelii; format: functional
[34] = system: Plasmodium yoelii; assay: In vivo antimalarial activity as MST of 1 week in chloroquine-resistant Plasmodium yoelii nigerienses infected Swiss Albino mice (Mus musculus) at 10 mg/kg chloroquine; format: functional
[35] = system: Plasmodium yoelii; assay: In vivo resistance reversal agent in chloroquine-resistant Plasmodium yoelii nigerienses infected Swiss Albino mice (Mus musculus). Parasitemia observed on day 6-10 of treatment in Group III NI denotes nil inhibition; format: functional, organism-based
[36] = system: Plasmodium berghei; assay: Evaluated for the Heme oxygenase (Values are mean +/- SD of 4 separate observations. Specific activity in nmol/h/mg protein) in chloroquine-sensitive Plasmodium berghei; format: functional
Summary of the method: as §1

[37] = system: Plasmodium berghei; assay: as §2; format: functional; remark: listed apart in the source
[38] = system: Plasmodium berghei; assay: Heme content in chloroquine-resistant Plasmodium berghei at 15 mg/kg for 10 days; format: functional
[39] = system: Plasmodium berghei; assay: In vivo antimalarial activity as parasitemia at day 17 in-chloroquine-resistant Plasmodium berghei infected Mastomys coucha treated to day 10; No inhibition; format: functional, organism-based
[40] = system: Plasmodium berghei; assay: In vivo antimalarial activity as parasitemia at day 10 in chloroquine-resistant Plasmodium berghei infected Mastomys coucha at 15 mg/kg; range 20-22%; format: functional
[41] = system: Plasmodium berghei; assay: Hemozoin formation in chloroquine-resistant Plasmodium berghei
[42] = system: Plasmodium yoelii; assay: Heme content in chloroquine-sensitive Plasmodium yoelii; format: functional
[43] = system: Plasmodium berghei; assay: In vivo resistance reversal at day 10 in chloroquine-resistant Plasmodium berghei infected Mastomys coucha at 10 mg/kg; range 20-22%; format: functional

CCN(CC)CCCN1CC/C(=C\c2ccc(OC)cc2)C1
Mean [1]: 101 pmol/mg
NI [2]: No inhibition
Mean [3]: 172 pmol/mg
Mean survival time [4]: 1
Parasites [5]: 2%
NA [6]: inactive
Mean [7]: 45.1 pmol/mg
Parasites [8]: 80%
Mean [9]: 109 pmol/mg
Mean [10]: 10.2 nM/h/mg
Parasites [11]: 5%
Parasites [12]: >30%
Mean survival time [13]: 22 days
Parasites [14]: 22%
Mean [15]: 43.3 pmol/mg
Mean survival time [16]: > 1 month
Parasites [17]: 80%
NS [18]: No survivors
Parasites [19]: 5%
Mean [20]: 80.2 nM/h/mg
Parasites [21]: >30%
inhibition [22]: 31%
Parasites [23]: 2%
Parasites [24]: 5%
inhibition [25]: 64%
Mean [26]: 109 pmol/mg
NA [27]: inactive
Mean [28]: 344 pmol/mg
Parasites [29]: >30%
Mean survival time [30]: 22 days
Parasites [31]: 2%
Inhibition [32]: 100%
Mean [33]: 102 nM/h/mg
Mean survival time [34]: 1
NI [35]: No inhibition
Mean [36]: 7.32 nM/h/mg
Parasites [37]: 5%
Mean [38]: 321 pmol/mg
NI [39]: No inhibition
Parasites [40]: 22%
Mean [41]: 51.4 pmol/mg
Mean [42]: 218 pmol/mg
Mean survival time [43]: 22 days
